Source: ChEMBL document CHEMBL3868633, “Linker dependent intercalation of bisbenzimidazole-aminosugars in an RNA duplex; selectivity in RNA vs. DNA binding” (Bioorg Med Chem Lett, 2016)
The source made the active and inactive calls. The calls are words filed in the database; no cut-off is given here.

Assays:
[1] = Inhibition of ethidium bromide binding to r(CGCAAAUUUGCG)2 RNA (unknown origin) at 1:1 ratio of ligand:RNA measured after 5 mins by fluorescent intercalator displacement assay relative to control
Method in brief: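 Buffer is 10 mM sodium cacodylate, 0.5 mM EDTA, 100 mM NaCl, pH 7.0, at 23 °C. Read-out is the percent change in fluorescence emission on ligand addition.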

[2] = Binding affinity to poly(rA).(rU) RNA duplex (unknown origin) assessed as appearance of negative induced LD signal at 348 nanometer at 100 uM after 5 mins by microvolume couette flow linear dichroism method
Method in brief: (§1)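 Linear dichroism spectra of poly(rA)•(rU) (1 mM/bp) alone and mixed with ligand at rbd 10. Run in 10 mM sodium cacodylate, 0.5 mM EDTA, 100 mM NaCl, pH 7.0, at room temperature.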

[3] = Binding affinity to d(CGCAAATTTGCG)2 DNA (unknown origin) assessed as thermal stability by measuring change in melting temperature by UV-Vis spectrophotometry
[4] = Binding affinity to r(CGCAAAUUUGCG)2 RNA duplex (unknown origin) assessed as thermal stability by measuring change in melting temperature at 5 uM by UV-Vis spectrophotometry
[5] = Binding affinity to poly(rA).(rU) RNA duplex (unknown origin) assessed as thermal stability by measuring change in melting temperature at 5 uM by UV-Vis spectrophotometry
Method in brief: (§2)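 UV thermal denaturation of poly(rA)•(rU) duplex at 15 µM/bp, with and without ligand, in 10 mM sodium cacodylate, 0.5 mM EDTA, 100 mM NaCl, pH 7.0. ΔTm is the shift from the melting temperature of free RNA.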

[6] = Binding affinity to poly(rA).(rU) RNA duplex (unknown origin) assessed as change in LD signal at 260 nanometer at 100 uM after 5 mins by microvolume couette flow linear dichroism method; method in brief: as §1
[7] = Inhibition of ethidium bromide binding to r(CGCAAAUUUGCG)2 RNA (unknown origin) after 5 mins by fluorescent intercalator displacement assay
[8] = Binding affinity to poly(rA).(rU) RNA duplex (unknown origin) assessed as change in CD band intensity at 266 nanometer measured after 5 mins by circular dichroism titration method
Method in brief: (§3)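 Circular dichroism titration of poly(rA)•(rU) at 40 µM/bp in 10 mM sodium cacodylate, 0.5 mM EDTA, 100 mM NaCl, pH 7.0, at 25 °C. Concentrated ligand is added serially, with five minutes of equilibration after each addition. Each spectrum is the average of two scans. Binding site size (rbd, RNA base pairs per drug) is taken from the change in nucleic acid CD intensity.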

[9] = Binding affinity to poly(rA).(rU) RNA duplex (unknown origin) assessed as appearance of unidirectional induced CD at 347 nanometer measured after 5 mins by circular dichroism titration method; method in brief: as §3
[10] = Binding affinity to poly(rA).(rU) RNA duplex (unknown origin) assessed as appearance of negative induced CD at 347 nanometer measured after 5 mins by circular dichroism titration method; method in brief: as §3
[11] = Binding affinity to poly(rA).(rU) RNA duplex (unknown origin) assessed as isosbestic point at 362 nanometer at 3 uM by UV-vis absorption method
[12] = Binding affinity to poly(rA).(rU) RNA duplex (unknown origin) assessed as hypochromicity at 3 uM by UV-vis absorption method
[13] = Binding affinity to poly(rA).(rU) RNA duplex (unknown origin) assessed as red shift at 3 uM by UV-vis absorption method
[14] = Binding affinity to poly(rA).(rU) RNA duplex (unknown origin) measured after 5 mins by circular dichroism titration method; method in brief: as §3
[15] = Binding affinity to poly(rA).(rU) RNA duplex (unknown origin) assessed as thermal stability by measuring change in melting temperature at 5 uM in presence of Hoechst 33258 by UV-Vis spectrophotometry; method in brief: as §2
[16] = Binding affinity to poly(rA).(rU) RNA duplex (unknown origin) assessed as decrease in CD band intensity at 263 nanometer measured after 5 mins by circular dichroism titration method
Method in brief: (§4)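 Poly(rA)•(rU) at 40 µM/bp in 10 mM sodium cacodylate, 0.5 mM EDTA, 100 mM NaCl, pH 7.0, 25 °C. Concentrated ligand added serially, with 5 min equilibration before each CD scan. Each measurement averages two scans. Changes in nucleic acid CD intensity are plotted against rbd (RNA base pairs per drug) to derive binding site size.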

[17] = Binding affinity to poly(rA).(rU) RNA duplex (unknown origin) assessed as appearance of induced CD band at 320 to 380 nanometer measured after 5 mins by circular dichroism titration method; method in brief: as §4
[18] = Binding affinity to poly(rA).(rU) RNA duplex (unknown origin) assessed as thermal stability by measuring change in melting temperature at 5 uM in presence of neomycin by UV-Vis spectrophotometry

| Compound | inhibition [1] | Activity [2] | ΔTm [3] | ΔTm [5] | other results |
| --- | --- | --- | --- | --- | --- |
| CN1CCN(c2ccc3nc(-c4ccc5nc(-c6ccc(OCCCCCCCCc7cn(C[C@H]8O[C@@H](O[C@@H]9[C@@H](O)[C@H](N)C[C@H](N)[C@H]9O[C@H]9O[C@H](CN)[C@@H](O)[C@H](O)[C@H]9N)[C@H](O)[C@@H]8O[C@H]8OC(CN)[C@@H](O)[C@H](O)[C@H]8N)nn7)cc6)[nH]c5c4)[nH]c3c2)CC1 (stereo not given in full) | 20.7 to 36.2% | Active | 13.2 °C |  | ΔTm [4]: 16.2 °C |
| CN1CCN(c2ccc3nc(-c4ccc5nc(-c6ccc(OCCCCc7cn(C[C@H]8O[C@@H](O[C@@H]9[C@@H](O)[C@H](N)C[C@H](N)[C@H]9O[C@H]9O[C@H](CN)[C@@H](O)[C@H](O)[C@H]9N)[C@H](O)[C@@H]8O[C@H]8OC(CN)[C@@H](O)[C@H](O)[C@H]8N)nn7)cc6)[nH]c5c4)[nH]c3c2)CC1 (stereo not given in full) | 20.7 to 36.2% | Active | 22.8 °C |  | Activity [6]: Active; Ka [7]: 8.8 ×10⁶ /M; ΔTm [4]: 15.1 °C |
| CN1CCN(c2ccc3nc(-c4ccc5nc(-c6ccc(OCCCCCCCCCCOCc7cn(C[C@H]8O[C@@H](O[C@@H]9[C@@H](O)[C@H](N)C[C@H](N)[C@H]9O[C@H]9O[C@H](CN)[C@@H](O)[C@H](O)[C@H]9N)[C@H](O)[C@@H]8O[C@H]8OC(CN)[C@@H](O)[C@H](O)[C@H]8N)nn7)cc6)[nH]c5c4)[nH]c3c2)CC1 (stereo not given in full) | 20.7 to 36.2% | Active | 19 °C | 20.3 °C |  |
| CN1CCN(c2ccc3nc(-c4ccc5nc(-c6ccc(OCCCCCCOCc7cn(C[C@H]8O[C@@H](O[C@@H]9[C@@H](O)[C@H](N)C[C@H](N)[C@H]9O[C@H]9O[C@H](CN)[C@@H](O)[C@H](O)[C@H]9N)[C@H](O)[C@@H]8O[C@H]8OC(CN)[C@@H](O)[C@H](O)[C@H]8N)nn7)cc6)[nH]c5c4)[nH]c3c2)CC1 (stereo not given in full) | 20.7 to 36.2% | Active | 22.2 °C | 15.8 to 19 °C | Activity [8]: Active; Activity [9]: Active; Activity [10]: Active; Activity [11]: Active; Activity [12]: 34.1%; Activity [13]: 10 nm |
| C#CCOCCCCCCCCCCOc1ccc(-c2nc3ccc(-c4nc5ccc(N6CCN(C)CC6)cc5[nH]4)cc3[nH]2)cc1 |  |  |  | 0.3 °C |  |
| C#CCOc1ccc(-c2nc3ccc(-c4nc5ccc(N6CCN(C)CC6)cc5[nH]4)cc3[nH]2)cc1 |  |  |  | 0 °C |  |
| CN1CCN(c2ccc3nc(-c4ccc5nc(-c6ccc(OCCCCCCCCOCc7cn(C[C@H]8O[C@@H](O[C@@H]9[C@@H](O)[C@H](N)C[C@H](N)[C@H]9O[C@H]9O[C@H](CN)[C@@H](O)[C@H](O)[C@H]9N)[C@H](O)[C@@H]8O[C@H]8OC(CN)[C@@H](O)[C@H](O)[C@H]8N)nn7)cc6)[nH]c5c4)[nH]c3c2)CC1 (stereo not given in full) | 20.7 to 36.2% | Active | 21.7 °C | 21.9 °C |  |
| C#CCCCCCCCCCOc1ccc(-c2nc3ccc(-c4nc5ccc(N6CCN(C)CC6)cc5[nH]4)cc3[nH]2)cc1 |  |  |  | -0.4 °C |  |
| C#CCOCCCCCCCCCCCCOc1ccc(-c2nc3ccc(-c4nc5ccc(N6CCN(C)CC6)cc5[nH]4)cc3[nH]2)cc1 |  |  |  | -0.2 °C |  |
| CN1CCN(c2ccc3nc(-c4ccc5nc(-c6ccc(OCc7cn(C[C@H]8O[C@@H](O[C@@H]9[C@@H](O)[C@H](N)C[C@H](N)[C@H]9O[C@H]9O[C@H](CN)[C@@H](O)[C@H](O)[C@H]9N)[C@H](O)[C@@H]8O[C@H]8OC(CN)[C@@H](O)[C@H](O)[C@H]8N)nn7)cc6)[nH]c5c4)[nH]c3c2)CC1 (stereo not given in full) | 20.7 to 36.2% | Active | 23.8 °C |  | ΔTm [4]: 9.1 °C |
| CN1CCN(c2ccc3[nH]c(-c4ccc5[nH]c(-c6ccc(O)cc6)nc5c4)nc3c2)CC1 | 8.2% |  |  | 0.4 °C | Activity [16]: Active; Activity [17]: Active; Activity [8]: Active; ΔTm [18]: 10.5 °C; Activity [12]: 32.2%; Activity [13]: 1 nm |

Now from value to compound, other results behind:

| inhibition [1] | Activity [2] | ΔTm [3] | ΔTm [5] | Compound | other results |
| --- | --- | --- | --- | --- | --- |
|  |  |  | 0.7 °C | C#CCOCCCCCCCCOc1ccc(-c2nc3ccc(-c4nc5ccc(N6CCN(C)CC6)cc5[nH]4)cc3[nH]2)cc1 |  |
| 20.7 to 36.2% | Active | 16.4 °C |  | CN1CCN(c2ccc3nc(-c4ccc5nc(-c6ccc(OCCOCCOCCOCCOCCOCCOCc7cn(C[C@H]8O[C@@H](O[C@@H]9[C@@H](O)[C@H](N)C[C@H](N)[C@H]9O[C@H]9O[C@H](CN)[C@@H](O)[C@H](O)[C@H]9N)[C@H](O)[C@@H]8O[C@H]8OC(CN)[C@@H](O)[C@H](O)[C@H]8N)nn7)cc6)[nH]c5c4)[nH]c3c2)CC1 (stereo not given in full) | ΔTm [4]: 7.2 °C |
|  |  |  | 0.3 °C | C#CCOCCCCOc1ccc(-c2nc3ccc(-c4nc5ccc(N6CCN(C)CC6)cc5[nH]4)cc3[nH]2)cc1 |  |
|  |  |  | -1.2 °C | C#CCCCCOc1ccc(-c2nc3ccc(-c4nc5ccc(N6CCN(C)CC6)cc5[nH]4)cc3[nH]2)cc1 |  |
| 20.4% |  |  | 10.8 °C | NC[C@@H]1O[C@H](O[C@H]2[C@@H](O)[C@H](O[C@@H]3[C@@H](O)[C@H](N)C[C@H](N)[C@H]3O[C@H]3O[C@H](CN)[C@@H](O)[C@H](O)[C@H]3N)O[C@@H]2CO)[C@H](N)[C@@H](O)[C@@H]1O | Activity [8]: Active; Activity [14]: Active; ΔTm [15]: 10.5 °C |
| 20.7 to 36.2% | Active | 18.2 °C |  | CN1CCN(c2ccc3nc(-c4ccc5nc(-c6ccc(OCCCCCCCCCCCCOCc7cn(C[C@H]8O[C@@H](O[C@@H]9[C@@H](O)[C@H](N)C[C@H](N)[C@H]9O[C@H]9O[C@H](CN)[C@@H](O)[C@H](O)[C@H]9N)[C@H](O)[C@@H]8O[C@H]8OC(CN)[C@@H](O)[C@H](O)[C@H]8N)nn7)cc6)[nH]c5c4)[nH]c3c2)CC1 (stereo not given in full) |  |
|  |  |  | 0.2 °C | C#CCOCCOCCOCCOCCOCCOCCOc1ccc(-c2nc3ccc(-c4nc5ccc(N6CCN(C)CC6)cc5[nH]4)cc3[nH]2)cc1 |  |
| 20.7 to 36.2% | Active | 24.6 °C | 15 °C | CN1CCN(c2ccc3nc(-c4ccc5nc(-c6ccc(OCCCCOCc7cn(C[C@H]8O[C@@H](O[C@@H]9[C@@H](O)[C@H](N)C[C@H](N)[C@H]9O[C@H]9O[C@H](CN)[C@@H](O)[C@H](O)[C@H]9N)[C@H](O)[C@@H]8O[C@H]8OC(CN)[C@@H](O)[C@H](O)[C@H]8N)nn7)cc6)[nH]c5c4)[nH]c3c2)CC1 (stereo not given in full) |  |
|  |  |  | 0.3 °C | C#CCOCCCCCCOc1ccc(-c2nc3ccc(-c4nc5ccc(N6CCN(C)CC6)cc5[nH]4)cc3[nH]2)cc1 |  |
